Experimental data reported in ChEMBL document CHEMBL5380838, “Novel Aryl Sulfonamide Derivatives as NLRP3 Inflammasome Inhibitors for the Potential Treatment of Cancer” (J Med Chem, 2023).
Activity calls are given as the source filed them. The calls are words filed in the database; no cut-off is given here.

How the values were obtained:
B16-F10 [1] = assay: Antitumor activity against cytosolic luciferase-transfected mouse B16-F10 cells xenografted in C57BL/6 mouse assessed as tumor reduction at 25 mg/kg, ip administered thrice weekly measured after 14 days by bioluminescence assay; assay type: functional, organism-based; settings: time 14.0 day
In short: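 Female C57BL/6 mice aged 6–8 weeks inoculated subcutaneously with 1 × 10^6 B16-F10 cells stably expressing cytosolic luciferase. From day 5, IP dosing of 25 mg/kg thrice weekly, DMSO for controls, five mice per group. Imaging after IP D-luciferin 150 mg/kg under 2.5% isoflurane, read after 15 min. Caliper volume = π/6 × a × b². Tumors excised day 14.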

THP-1 [2] = assay: Cytotoxicity against human THP-1 cells assessed as reduction in cell viability at 1 uM measured after 48 hrs by RealTime-Glo MT assay; assay type: toxicity, cell-based; settings: thp-1, 48 h
In short: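 THP-1 cells (10 × 10^4/well) treated with inhibitors at 1 µM and kept 48 h; RealTime-Glo reagent added, luminescence read every 12 h as a proxy for metabolically active cells; means of RLU ± SEM.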

B16-F10 [3] = assay: Effect on ASC expression in cytosolic luciferase-transfected mouse B16-F10 cells xenografted in C57BL/6 mouse at 25 mg/kg, ip administered thrice weekly measured after 14 days by Western blot analysis; assay type: functional, organism-based; settings: time 14.0 day
In short: (§1)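 Tumors from luciferase-expressing B16-F10 grafts in C57BL/6 mice, dosed IP at 25 mg/kg thrice weekly (DMSO controls), were excised at endpoint and homogenized in sucrose/HEPES/IGEPAL lysis buffer. Lysates were western blotted and bands expressed as fold ratio over β-actin (n = 5).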

B16-F10 [4] = assay: Antiproliferative activity against cytosolic luciferase-transfected mouse B16-F10 cells xenografted in C57BL/6 mouse assessed as effect on cell growth at 25 mg/kg, ip administered thrice weekly measured after 5 days; assay type: functional, organism-based; settings: time 5.0 day
B16-F10 [5] = assay: Effect on total caspase-1 expression in cytosolic luciferase-transfected mouse B16-F10 cells xenografted in C57BL/6 mouse at 25 mg/kg, ip administered thrice weekly measured after 14 days by Western blot analysis; assay type: functional, organism-based; settings: time 14.0 day; in short: as §1
BMDM [6] = assay: Effect on ASC level in LPS-treated mouse BMDM cells at 1 uM incubated for 30 mins followed by ATP stimulation for 1 hr by Hoechst staining based microscopy; assay type: functional, cell-based; settings: time 90.0 min
In short: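 BMDMs primed with LPS 1 µg/mL for 2 h, given DMSO or compound 1 µM for 30 min, then 5 mM ATP for 1 h. Cells fixed in 4% PFA, permeabilized with 0.1% Triton X-100, stained with anti-ASC overnight at 4 °C plus fluorescent secondary, nuclei Hoechst 1 µM; confocal imaging with 63× oil objective.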

BMDM [7] = assay: Effect on AIM2 inflammasome activation in LPS-treated mouse BMDM cells assessed as IL-1beta release at 1 uM incubated for 30 mins followed by Poly (dA:dT) stimulation for 4 hrs by ELISA method; assay type: functional, cell-based; settings: time 270.0 min
In short: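 BMDMs primed with LPS 100 ng/mL for 3 h, then compound 1 µM in serum-free medium for 30 min, then poly(dA:dT) 1 µg/mL transfected with lipofectamine 2000 for 4 h; supernatant mouse IL-1β by ELISA.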

THP-1 [8] = assay: Suppression of caspase-1 p10 expression in LPS-treated human THP-1 cells at 1 to 1000 nM incubated for 30 mins followed by ATP stimulation for 1 hr […]; assay type: functional, cell-based; settings: dose 1-1000 nM, time 90.0 min
BMDM [9] = assay: Effect on NLRC4 inflammasome activation in LPS-treated mouse BMDM cells assessed as IL-1beta release at 1 uM incubated for 30 mins followed by Salmonella typhimurium flagellin stimulation for 2 hrs by ELISA method; assay type: functional, cell-based; settings: time 150.0 min
In short: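 BMDMs primed with LPS 100 ng/mL for 3 h, then compound 1 µM in serum-free medium for 30 min, then flagellin 100 ng/mL for 2 h; supernatant mouse IL-1β by ELISA.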

[10] = Metabolic stability in human liver microsomes assessed as half life measured per mg protein at 1 uM measured upto 60 mins by LC-MS/MS analysis; assay type: ADME, Microsome
In short: (§2)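 Pooled human or CD-1 male mouse liver microsomes at 0.5 mg/mL with test compound 1 µM in 50 mM phosphate pH 7.4 and 3 mM MgCl2, preincubated 10 min at 37 °C. Percent parent remaining vs 0 min measured by LC-MS/MS. Cli = k/microsomal conc. × 1000; mean ± SD, n = 2.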

THP-1 [11] = assay: Suppression of caspase-1 expression in LPS-treated human THP-1 cells at 1 to 1000 nM incubated for 30 mins followed by ATP stimulation for 1 hr by […]; assay type: functional, cell-based; settings: dose 1-1000 nM, time 90.0 min
In short: (§3)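 PMA-differentiated THP-1 cells (1 × 10^6/well) primed with LPS 1 µg/mL for 3 h, then DMSO or compound in serum-free medium for 30 min, then 5 mM ATP for 1 h. RIPA lysates (20 µg) and concentrated supernatants run on SDS-PAGE and western blotted for NLRP3, ASC, caspase-1 and IL-1β, normalized to GAPDH; three independent experiments.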

B16-F10 [12] = assay: Effect on cleaved caspase-1 expression in cytosolic luciferase-transfected mouse B16-F10 cells xenografted in C57BL/6 mouse at 25 mg/kg, ip administered thrice weekly measured after 14 days by Western blot analysis; assay type: functional, organism-based; settings: time 14.0 day; in short: as §1
THP-1 [13] = assay: Suppression of NLRP3 expression in LPS-treated human THP-1 cells at 1 to 1000 nM incubated for 30 mins followed by ATP stimulation for 1 hr […]; assay type: functional, cell-based; settings: dose 1-1000 nM, time 90.0 min
B16-F10 [14] = assay: Antiproliferative activity against LPS-treated mouse B16-F10 cells co-cultured with mouse peritoneal macrophages assessed as decrease in cell growth at 1 uM incubated for 30 mins followed by ATP stimulation for 1 hr measured after 48 hrs by cell counting method; assay type: functional, cell-based; settings: time 49.5 hrs
In short: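 Transwell co-culture (0.4 µm pores), 48 h: peritoneal macrophages from C57BL/6 mice (2 × 10^5, lower well) primed with LPS 1 µg/mL 2 h, then DMSO or compound 1 µM 30 min, then ATP 1 h; B16-F10 cells (2 × 10^3) in upper insert; tumor cells removed after 48 h and counted by image-based cytometer.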

[15] = Metabolic stability in mouse liver microsomes assessed as half life measured per mg protein at 1 uM measured upto 60 mins by LC-MS/MS analysis; assay type: ADME, Microsome; in short: as §2
BMDM [16] = assay: Effect on NLRP3-ASC interaction in LPS-treated mouse BMDM cells at 1 uM incubated for 30 mins followed by ATP stimulation for 1 hr by co-immunoprecipitation based Western blot analysis; assay type: functional, cell-based; settings: time 90.0 min
In short: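 BMDMs (1 × 10^7) primed with LPS 2 h, treated 1 µM compound 30 min, then ATP 1 h; lysed in HEPES/NaCl/glycerol/EDTA/0.5% Triton buffer with protease/phosphatase inhibitors; NLRP3–ASC co-immunoprecipitation, bait eluted in Laemmli buffer, western blot; representative of three independent experiments.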

[17] = Metabolic stability in human liver microsomes assessed as intrinsic clearance measured per mg protein at 1 uM measured upto 60 mins by LC-MS/MS analysis; assay type: ADME, Microsome; settings: read-out: CLH; in short: as §2
THP-1 [18] = assay: Suppression of pro-IL-1beta expression in LPS-treated human THP-1 cells at 1 to 1000 nM incubated for 30 mins followed by ATP stimulation for 1 hr […]; assay type: functional, cell-based; settings: dose 1-1000 nM, time 90.0 min
THP-1 [19] = assay: Suppression of ASC expression in LPS-treated human THP-1 cells at 1 to 1000 nM incubated for 30 mins followed by ATP stimulation for 1 hr […]; assay type: functional, cell-based; settings: dose 1-1000 nM, time 90.0 min; in short: as §3
B16-F10 [20] = assay: Effect on NLRP3 expression in cytosolic luciferase-transfected mouse B16-F10 cells xenografted in C57BL/6 mouse at 25 mg/kg, ip administered thrice weekly measured after 14 days by Western blot analysis; assay type: functional, organism-based; settings: time 14.0 day; in short: as §1
[21] = Metabolic stability in mouse liver microsomes assessed as intrinsic clearance measured per mg protein at 1 uM measured upto 60 mins by LC-MS/MS analysis; assay type: ADME, Microsome; settings: read-out: CLH; in short: as §2
Mus musculus [22] = assay: Antiinflammatory activity in LPS-induced C57BL/6 mouse assessed as reduction in IL-1beta production in peritoneal exudate at 25 mg/kg, ip pretreated for 30 mins followed by LPS induction measured after 4 hrs by ELISA method; assay type: functional, organism-based; settings: time 4.5 hrs
In short: (§4)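 C57BL/6 mice given inhibitor 25 mg/kg IP (vehicle DMSO) 30 min before IP LPS 1 mg/kg; after 4 h, peritoneal exudate and blood collected, plasma from centrifugation 1000g 15 min 4 °C; IL-1β measured by ELISA; mean ± SEM of three independent experiments.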

B16-F10 [23] = assay: Effect on pro-IL-1beta expression in cytosolic luciferase-transfected mouse B16-F10 cells xenografted in C57BL/6 mouse at 25 mg/kg, ip administered thrice weekly measured after 14 days by Western blot analysis; assay type: functional, organism-based; settings: time 14.0 day; in short: as §1
THP-1 [24] = assay: Suppression of IL-1beta processing in LPS-treated human THP-1 cells at 1 to 1000 nM incubated for 30 mins followed by ATP stimulation for 1 hr by ELISA method; assay type: functional, cell-based; settings: dose 1-1000 nM, time 90.0 min
Mus musculus [25] = assay: Antiinflammatory activity in LPS-induced C57BL/6 mouse assessed as reduction in IL-1beta production in plasma at 25 mg/kg, ip pretreated for 30 mins followed by LPS induction measured after 4 hrs by ELISA method; assay type: functional, organism-based; settings: time 4.5 hrs; in short: as §4

half-life at 1 µM [10]	half-life at 1 µM [15]	microsomal CLint at 1 µM [17]	Structure (SMILES)	Activity (B16-F10 [1])	Activity (THP-1 [2])	Activity (B16-F10 [3])	Activity (B16-F10 [4])	Activity (B16-F10 [5])	Activity (BMDM [6])	Activity (BMDM [7])	Activity (THP-1 [8])	Activity (BMDM [9])	Activity (THP-1 [11])	Activity (B16-F10 [12])	Activity (THP-1 [13])	Activity (B16-F10 [14])	Activity (BMDM [16])	Activity (THP-1 [18])	Activity (THP-1 [19])	Activity (B16-F10 [20])	further results
46.2 min	11.2 min	31.9 µL/min/mg	Nc1ccc(S(=O)(=O)N[C@@H](Cc2ccc(O)cc2)C(=O)Nc2c3c(cc4c2CCC4)CCC3)cc1	Active	Non-Toxic	inactive	inactive	inactive	inactive	inactive	Active	inactive	inactive	inactive	inactive	Active	inactive	inactive	inactive	inactive	microsomal CLint at 1 µM [21]: 124 µL/min/mg; Activity (Mus musculus [22]): Active; Activity (B16-F10 [23]): inactive; Activity (THP-1 [24]): Active; Activity (Mus musculus [25]): Active
48.3 min	5.1 min	28.7 µL/min/mg	Nc1ccc(S(=O)(=O)N2Cc3ccccc3C[C@H]2C(=O)Nc2c3c(cc4c2CCC4)CCC3)cc1	Active	Non-Toxic	inactive	inactive	inactive	inactive	inactive	Active	inactive	inactive	inactive	inactive	Active	inactive	inactive	inactive	inactive	microsomal CLint at 1 µM [21]: 270 µL/min/mg; Activity (Mus musculus [22]): Active; Activity (B16-F10 [23]): inactive; Activity (THP-1 [24]): Active; Activity (Mus musculus [25]): Active
